Screens as filed in PubChem.
MC4R antagonist – human MC4R antagonism in cAMP assay; P32245; MC4R-expressing cells, MTII-stimulated cAMP, LANCE TR-FRET; inhibition, % at 6.5 µM; 360,000 compounds, 0.48% hits; AID 540295;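 active = inhibition above its plate's cutoff, the mean of tested wells on that plate plus 3 SD, cut at about 29% in these data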;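 note: 0% = Melanotan II alone and 100% = Melanotan II plus saturating MCL0020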
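Material: U2OS-MC4R stable cell line | Reagent: Melanotan II challenge after compound preincubation | Doses: One concentration, 6.5 µM nominal | Incubation: 30-min compound preincubation, 1-h Melanotan II challenge, 1-h detection, room temperature | Signal: TR-FRET cAMP assay | Replicates: One well per compound, no replicates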
Myeloid diff MLP – compounds promoting myeloid differentiation; calls only at 10 µM; 360,000 compounds, 1% hits; ER-HoxA9 myeloid progenitors, lysozyme-GFP differentiation, flow cytometry;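 active = normalized GFP-positive differentiation at or above the plate's own cutoff, the solvent-only control mean plus 3 SD; inconclusive = no clear call, values can overlap the other calls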;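 note: cells exposed to compound for four days before flow analysis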
MC4R ag barr – agonists of human melanocortin 4 receptor (MC4R) beta-arrestin | P32245 | U2OS MC4R beta-arrestin complementation, luminescence; percent of melanotan II response, DMSO zero | activation, % at 8.9 µM | 360,000 compounds, 0.98% hits | AID 540308;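 active = activation above a per-plate cutoff, the mean activation of sample wells on that plate plus 3 SD, cut at about 8% in these data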
Granule exo inh – lytic granule exocytosis inhibition. inhibition, % at 10 µM. TALL-104 LAMP-1 surface exposure, flow cytometry; cells stimulated with thapsigargin and PMA. 360,000 compounds, 0.66% hits;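 active = inhibition above about 55%, limit read from the data; inconclusive = no clear call, values can overlap the other calls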
EBI2 block – blocks human EBI2 receptor beta-arrestin signaling; inhibition, % at 5 µM; EBI2 beta-arrestin recruitment, luminescence, 7a,25-OHC stimulated; AID 651636; 360,000 compounds, 0.81% hits; P32249; in the data active = inhibition above about 38%;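 note: enzyme fragment complementation signal reports receptor beta-arrestin coupling in cells; 0% = agonist plus DMSO wells and 100% = wells without agonist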
Target sequence (P32249 whole entry, looked up, the tested form may be a part): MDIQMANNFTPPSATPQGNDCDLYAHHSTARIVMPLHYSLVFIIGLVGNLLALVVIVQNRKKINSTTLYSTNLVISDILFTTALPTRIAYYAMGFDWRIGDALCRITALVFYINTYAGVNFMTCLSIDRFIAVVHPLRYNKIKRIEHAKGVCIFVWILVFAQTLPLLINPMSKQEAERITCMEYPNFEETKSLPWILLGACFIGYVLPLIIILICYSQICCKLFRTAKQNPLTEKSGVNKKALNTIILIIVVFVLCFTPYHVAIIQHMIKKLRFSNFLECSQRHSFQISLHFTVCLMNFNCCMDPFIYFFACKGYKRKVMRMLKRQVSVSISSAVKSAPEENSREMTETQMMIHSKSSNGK
Exocytosis CP01 – blocks lytic granule exocytosis | shares compounds with Granule exo inh | TALL-104 cells, LAMP-1 externalization, flow cytometry; stimulated with PMA plus thapsigargin | inhibition, % at 10 µM | 1,500 compounds, 11% hits; in the data active = inhibition above about 60%;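 note: 0% = stimulated vehicle wells and 100% = unstimulated wells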
Starred values were filed as active, the others as inactive; i = inactive; ? = inconclusive; nt = no result shown. Only some compounds are listed: those with a hit (about 3.7% of all), similar ones and a draw of the others.

SMILES	MC4R antagonist	Myeloid diff MLP	MC4R ag barr	Granule exo inh	EBI2 block	Exocytosis CP01
CCC1C(=O)C(CC)C(c2ccccc2)NC1c1ccccc1 (stereo not given)	6	i	5	61*	8	-5
CCOC(=O)N1CCN(C(=O)CSc2ccc3nnc(-c4cccnc4)n3n2)CC1	8	i	0	87*	-8	-13
CC1=CC(C)(C)N(C(=O)CN2C(=O)c3ccccc3C2=O)c2ccc(C)cc21	-7	i	1	0	22	nt
CC1NC(=O)c2cc3ccccc3cc2-n2c1nc1cc(Cl)ccc1c2=O (stereo not given)	-4	i	1	-4	16	nt
CCOC(=O)[C@]12CCC=C1N(Cc1ccco1)C(=O)[C@H](CC(=O)NCC1CCCCC1)C2	nt	i	nt	1	9	nt
CCOC(=O)c1c(NC(=O)C2=COCCO2)sc2c1CCN(C(=O)OC)C2	10	i	-3	11	20	nt
CCOc1ccc(C(C)=O)cc1N1C(=O)C2C3C=CC(C3)C2C1=O (stereo not given)	7	i	-2	-4	-9	nt
COc1ccccc1N1CCN(C(=O)c2cc(-c3ccccc3O)on2)CC1	0	i	3	15	17	nt
CCCCC[C@H](C)N1C[C@@H](COCc2ccccc2)Oc2cc(N3CC[C@H](N(C)C)C3)ccc2S1(=O)=O	nt	i	nt	75*	4	24
COc1ccc(CC(=O)Nc2nc(-c3ccccc3)c(C(C)=O)s2)cc1OC	-49	i	1	78*	4	-4
COc1ccc(C(=O)N2CCC(C(=O)N3CCN(c4ccccc4)CC3)CC2)cc1	6	i	-5	3	22	nt
Nc1nonc1C(=O)NCCN=Cc1ccccc1O	11	i	1	-3	-6	nt
Cn1cccc1C(=O)OCC(=O)NC(=O)c1ccc(Cl)cc1	-4	i	-2	-8	7	nt
O=C1c2cccc([N+](=O)[O-])c2C(=O)N1c1cccnc1	19	i	0	1	-7	nt
CN1CCN(c2ccc(NC(=O)c3ccc(-c4ccc(Cl)cc4)o3)cc2)CC1	1	i	10*	73*	8	91*
O=C(NCCCN1CCN(c2ccc(F)cc2)CC1)NC12CC3CC(CC(C3)C1)C2	2	i	3	56*	2	-4
CC1=C(C(=O)OCc2ccccc2)C(c2ccc(Cl)cc2Cl)NC(=O)N1CCCC(=O)O (stereo not given)	0	i	-2	75*	2	-5
CC(C)C[C@H]1CN(CCCC[C@@H]2CNC(=O)C(=O)N2CC2CCCCC2)C(=O)C(=O)N1CCC1CCCCC1	nt	i	nt	-6	13	nt
CC1CCN(S(=O)(=O)c2ccc(NC(=O)C3CCN(C(=O)c4ccco4)CC3)cc2)CC1	22	i	2	3	-9	nt
N#Cc1cnn2ccn(C3OC(CO)C(O)C3O)c12 (stereo not given)	4	i	0	0	-3	nt
COc1cc(SC)ccc1C(=O)NCCc1c[nH]c2ccccc12	-1	i	0	62*	7	-4
COc1ccc2nc(N(CCN(C)C)C(=O)c3ccc4ncsc4c3)sc2c1	5	i	-1	75*	0	-13
CCN(CC)CCNc1nc(-c2ccc(OC)cc2)c(-c2ccc(OC)cc2)s1	5	i	2	66*	2	-2
CN(c1ccccc1)S(=O)(=O)c1cccc(NC(=O)c2ccc3ncsc3c2)c1	20	i	2	67*	-19	8
Cc1ccc(N2CC(C(=O)Nc3ccc(S(=O)(=O)NCC4CCCO4)cc3)CC2=O)cc1C (stereo not given)	11	i	0	17	38	nt
SMILES	MC4R antagonist	Myeloid diff MLP	MC4R ag barr	Granule exo inh	EBI2 block	Exocytosis CP01
CCOc1ccc2[nH]c(C)c(CN3CCN(C)CC3)c(=O)c2c1	-3	i	-1	68*	3	-11
CN(C)/C=C\C(=C/C(=O)C(F)(F)F)Nc1ccccc1Oc1ccccc1	-2	i	-4	77*	10	-2
Cc1ccc(-c2ccc3c(c2)O[C@H](CN(C)Cc2cncnc2)[C@@H](C)CN([C@H](C)CO)S3(=O)=O)cc1	-1	i	1	-4	6	nt
COc1ccccc1CNc1nc(NCc2ccc3occc3c2)c2sccc2n1	-8	i	0	93*	-11	90*
COC(=O)C(Cc1c[nH]c2ccccc12)NC(=O)C(=O)c1c[nH]c2ccccc12 (stereo not given)	20	i	1	59*	-9	-12
COc1cccc(C(C)(O)c2nc(-c3cccc(C#N)c3)cs2)c1 (stereo not given)	-3	i	0	10	1	nt
Cc1ccc(-c2cc(C(=O)N3CCCc4ccccc43)c3ccccc3n2)cc1	8	i	0	1	10	nt
O=C1C2CSCN2C(=O)CN1CCCN1CCN(C(c2ccccc2)c2ccccc2)CC1 (stereo not given)	0	i	-1	-2	14	nt
CCN(CC)CCNc1ncnc2c1sc1nc(N3CCCC3)c3c(c12)CC(C)(C)OC3	-10	i	-3	56*	26	1
COC(=O)C1C(c2ccccc2)C(C(=O)OCc2ccco2)C1c1ccccc1 (stereo not given)	17	i	1	69*	24	27
C/C=C/c1ccc(OCCOCCNCc2ccccc2)c(OC)c1	16	i	2	70*	11	-5
CCn1nc(C)cc1C(=O)NC1CCCc2c1cnn2-c1ccc(C)c(C)c1 (stereo not given)	9	i	0	60*	2	-12
COc1ccc(C(=O)NNC(=O)c2ccccn2)cc1	-3	i	-1	-3	-3	nt
CCN(C(=O)CSc1nnc(-c2cccc(Cl)c2)n1N)c1c(N)n(Cc2ccccc2)c(=O)[nH]c1=O	3	i	-1	0	-11	nt
CCOC(=O)C1(Cc2ccccc2)CCCN(C2CCCC2)C1 (stereo not given)	-7	i	-2	59*	24	-4
COc1ccc(N2CCN(c3cc(C(=O)Nc4cc(OC)c(OC)c(OC)c4)ncn3)CC2)cc1OC	7	i	1	3	-2	nt
CCOC(=O)Cn1cc(Cn2c3ccccc3c(=O)n2C(C)C)nn1	nt	i	nt	1	-6	nt
O=C1Nc2ccc(Br)cc2C1(O)c1ccccc1 (stereo not given)	9	nt	2	-2	-1	nt
Cc1cccc(C(=O)OCC(=O)NCc2cccs2)c1	5	i	-2	-2	4	nt
CC1(C(=O)NS(=O)(=O)c2ccc(Br)cc2)CCN1C(=O)c1cccc(F)c1 (stereo not given)	7	i	0	-11	4	nt
CCCCCCN1C[C@H](O)[C@@H](n2cc(-c3ccc(F)cc3)nn2)C[C@@H]1c1ccc(C)cc1	6	i	2	-3	0	nt
c1cc2cc(CNc3nc(NCC4CC4)nc4ccsc34)ccc2o1	-3	i	0	17	9	nt
